According to ChEMBL document CHEMBL3232862, “Optimization of chemical functionalities of indole-2-carboxamides to improve allosteric parameters for the cannabinoid receptor 1 (CB1)” (J Med Chem, 2014):
Calls of active or inactive are those of the source. The calls are words filed in the database; no cut-off is given here.

How the values were obtained:
[1] = molecular target: Cannabinoid receptor 1 (Homo sapiens) (UniProt P21554); test: Displacement of [3H]CP55940 from cannabinoid CB1 receptor (unknown origin) expressed in HEK293 cells after 60 mins by liquid scintillation counting; format: cell-based
Summary of the method: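 Membranes from HEK293 cells transiently transfected with CB1 (calcium phosphate), harvested 24 h post-transfection. […] At least nine test concentrations, 100 pM–100 μM. Nonspecific binding defined with 1 μM unlabeled CP55,940. Bound ligand kept below 10%. Filtration on GF/C. Duplicates, ≥3 independent experiments. KB and α obtained by nonlinear regression using the allosteric ternary complex model.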

[2] = molecular target: Cannabinoid receptor 1 (Homo sapiens) (UniProt P21554); test: Allosteric modulation of cannabinoid CB1 receptor (unknown origin) expressed in HEK293 cells assessed as inhibition of CP55940-induced [35S]GTPgammaS binding after 60 mins by liquid scintillation counting; format: functional, cell-based
Summary of the method: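 Membranes from HEK293 cells transiently expressing CB1 (calcium phosphate transfection, harvested 24 h) were used at 7.5 μg per assay. They were incubated 60 min at 30 °C in Tris pH 7.4, MgCl2, EGTA and NaCl with 0.1 nM [35S]GTPγS, 10 μM GDP, 0.1% BSA and CP55,940 (100 pM–100 μM), with or without modulator. Nonspecific binding was taken with 10 μM GTPγS. Read-out was filtration and scintillation counting, duplicates, ≥3 experiments.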

[3] = molecular target: Cannabinoid receptor 1 (Homo sapiens) (UniProt P21554); test: Positive allosteric modulation of cannabinoid CB1 receptor (unknown origin) expressed in HEK293 cells assessed as induction of ERK1/2 phosphorylation by Western blot analysis in presence of siRNA targeting beta-arrestin 1; format: cell-based
Summary of the method: (§1)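 HEK293 cells were lipofectamine-transfected with CB1, with or without β-arrestin 1 siRNA (2.6 μg) or a nonsilencing control. After 24 h they were serum-starved for 18 h, with optional PTX at 5 ng/mL for 16 h at 37 °C. Cells were exposed 5 min to modulator (0–10 μM) plus 0.2 μM CP55,940 and lysed. 12 μg protein was run on 10% SDS-PAGE and immunoblotted for phospho-p44/42 and total p44/42.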

[4] = molecular target: Cannabinoid receptor 1 (Homo sapiens) (UniProt P21554); test: Positive allosteric modulation of cannabinoid CB1 receptor (unknown origin) expressed in HEK293 cells assessed as induction of ERK1/2 phosphorylation at 0.05 to 10 uM in presence of CP55940 for 5 mins and pre-treated with PTX for 16 hrs by Western blot analysis; format: cell-based; summary of the method: as §1
[5] = molecular target: Cannabinoid receptor 1 (Homo sapiens) (UniProt P21554); test: Positive allosteric modulation of cannabinoid CB1 receptor (unknown origin) expressed in HEK293 cells assessed as effect on ERK1/2 phosphorylation at 5 uM by Western blot analysis in absence of siRNA targeting beta-arrestin 1; format: cell-based; summary of the method: as §1
[6] = molecular target: Cannabinoid receptor 1 (Homo sapiens) (UniProt P21554); test: Positive allosteric modulation of cannabinoid CB1 receptor (unknown origin) expressed in HEK293 cells assessed as induction of ERK1/2 phosphorylation by Western blot analysis in absence of siRNA targeting beta-arrestin 1; format: cell-based; summary of the method: as §1

Cannabinoid receptor 1 (Homo sapiens), sequence (P21554 whole entry): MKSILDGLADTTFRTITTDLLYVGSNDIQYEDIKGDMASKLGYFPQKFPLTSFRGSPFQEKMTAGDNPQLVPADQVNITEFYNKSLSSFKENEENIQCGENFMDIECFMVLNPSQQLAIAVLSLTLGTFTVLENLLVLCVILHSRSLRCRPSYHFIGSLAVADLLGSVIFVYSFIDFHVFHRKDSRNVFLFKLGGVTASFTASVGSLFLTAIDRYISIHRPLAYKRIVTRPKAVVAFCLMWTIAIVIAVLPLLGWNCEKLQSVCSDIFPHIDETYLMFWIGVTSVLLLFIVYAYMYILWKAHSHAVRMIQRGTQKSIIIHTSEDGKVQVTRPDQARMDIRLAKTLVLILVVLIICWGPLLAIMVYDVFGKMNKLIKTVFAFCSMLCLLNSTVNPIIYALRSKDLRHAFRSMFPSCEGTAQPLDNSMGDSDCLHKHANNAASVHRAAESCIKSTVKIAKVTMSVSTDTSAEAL

SMILES	Kb [1] [nM]	inhibition [2]	inhibition [3]	Activity [4]	Activity [5]	inhibition [6]
CCc1c(C(=O)NCCc2ccc(N(C)C)cc2)[nH]c2cc(Cl)ccc12	3670					
CCCc1c(C(=O)NCCc2ccc(N3CCCCC3)cc2)[nH]c2ccc(Cl)cc12	1750					
CCCCCCc1c(C(=O)NCCc2ccc(N(C)C)cc2)[nH]c2ccc(Cl)cc12	89.1	Dose-dependent effect	inactive	Active	Active	Dose-dependent effect
CCCc1c(C(=O)NCCc2ccc(N(C)C)cc2)[nH]c2ccc(Cl)cc12	259	Dose-dependent effect	inactive		Active	Dose-dependent effect
CCc1c(C(=O)NCCc2ccc(N(C)C)cc2)[nH]c2cc(F)ccc12	1580					
CCCCc1c(C(=O)NCCc2ccc(N(C)C)cc2)[nH]c2ccc(Cl)cc12	209					
